Test results as given in ChEMBL document CHEMBL1123482, “Synthesis and dopaminergic activity of some halogenated mono- and dihydroxylated 2-aminotetralins” (1986).
Each block holds one molecule with its values, some of them ahead of it. Active and inactive are the calls of the source. The rule behind the calls is not given here.

Key:
[1] = target: D(2) dopamine receptor (Bos taurus) (UniProt P20288); assay: Affinity for Dopamine receptor D2 was evaluated from the ability to displace [3H]spiroperidol from homogenized bovine pituitary
How it was run: (§1)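 Bovine anterior pituitary homogenate with [3H]spiroperidol ~0.25 nM. Screened at 10^-5 and 10^-7 M; where displacement was 50% or more, IC50 was determined. KBind = IC50/(1 + L/KD), spiroperidol KD 0.3 nM.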

[2] = target: D(1A) dopamine receptor (Rattus norvegicus) (UniProt P18901); assay: Stimulation of dopamine-sensitive rat caudate adenylate cyclase or antagonism of dopamine stimulus as measure of D1 efficacy; No stimulation; assay type: functional
[3] = target: D(1A) dopamine receptor (Rattus norvegicus) (UniProt P18901); assay: Affinity for Dopamine receptor D1 binding sites was evaluated in a test involving displacement of [3H]- fenoldopam in rat striatum; assay type: tissue-based
[4] = target: D(1A) dopamine receptor (Rattus norvegicus) (UniProt P18901); assay: The ability of a compound to stimulate dopamine-sensitive rat caudate adenylate cyclase or to antagonise the stimulant of dopamine was used as measure of D1 efficacy; assay type: functional
Oryctolagus cuniculus [5] = species: Oryctolagus cuniculus; assay: The D2 efficacy was evaluated in isolated perfused rabbit ear artery test; No response at 1 uM; assay type: functional
How it was run: (§2)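 Isolated perfused rabbit ear artery given brief intermittent nerve stimulation; concentration-dependent inhibition of the constrictor response measured. EC50 is the concentration giving 50% inhibition of constriction. Antagonist KB values for (S)-sulpiride determined by the Furchgott method, in nM.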

[6] = target: D(2) dopamine receptor (Bos taurus) (UniProt P20288); assay: Affinity for Dopamine receptor D2 was evaluated from the ability to displace [3H]spiroperidol from homogenized bovine uM; conditions: concentration not given here; how it was run: as §1
Oryctolagus cuniculus [7] = species: Oryctolagus cuniculus; assay: The D2 efficacy was evaluated in isolated perfused rabbit ear artery test; assay type: functional; conditions: read-out: ED50 (the source's name); how it was run: as §2

Sequence of D(2) dopamine receptor (Bos taurus) (P20288 whole entry, the tested form may be a part): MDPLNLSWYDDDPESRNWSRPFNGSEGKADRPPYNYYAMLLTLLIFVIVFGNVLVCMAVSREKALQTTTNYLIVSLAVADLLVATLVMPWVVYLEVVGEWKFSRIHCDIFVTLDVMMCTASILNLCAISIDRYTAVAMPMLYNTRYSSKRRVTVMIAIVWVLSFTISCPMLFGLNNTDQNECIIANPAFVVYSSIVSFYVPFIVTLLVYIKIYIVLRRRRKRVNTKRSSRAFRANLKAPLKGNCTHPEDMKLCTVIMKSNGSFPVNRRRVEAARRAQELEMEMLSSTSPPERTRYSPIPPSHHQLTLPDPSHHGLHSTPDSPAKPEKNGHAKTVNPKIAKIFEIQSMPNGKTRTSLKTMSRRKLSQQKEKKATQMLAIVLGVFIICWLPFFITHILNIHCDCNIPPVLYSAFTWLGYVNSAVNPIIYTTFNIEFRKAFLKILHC
Sequence of D(1A) dopamine receptor (Rattus norvegicus) (P18901 whole entry, the tested form may be a part): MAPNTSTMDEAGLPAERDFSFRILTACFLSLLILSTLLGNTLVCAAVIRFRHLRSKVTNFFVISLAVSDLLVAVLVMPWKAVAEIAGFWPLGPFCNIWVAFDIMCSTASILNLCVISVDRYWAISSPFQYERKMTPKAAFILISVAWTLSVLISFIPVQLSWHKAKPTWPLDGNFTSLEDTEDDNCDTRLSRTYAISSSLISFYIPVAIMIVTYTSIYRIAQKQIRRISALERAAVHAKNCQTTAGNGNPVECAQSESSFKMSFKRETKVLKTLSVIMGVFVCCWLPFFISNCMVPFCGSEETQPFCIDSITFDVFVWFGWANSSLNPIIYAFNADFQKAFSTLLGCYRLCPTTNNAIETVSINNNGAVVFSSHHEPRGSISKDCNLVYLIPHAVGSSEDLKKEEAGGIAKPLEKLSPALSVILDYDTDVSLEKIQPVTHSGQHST

Structure (SMILES): NC1CCc2c(cc(O)c(O)c2Cl)C1 (stereo not drawn)
K Bind [1]: 0.47 µM
ED50 [2]: inactive
K Bind [3]: 0.84 µM

Structure (SMILES): CCCN(CCC)C1CCc2cc(O)c(O)c(Cl)c2C1 (stereo not drawn)
K Bind [1]: 0.24 µM
K Bind [3]: 0.62 µM

K Bind [1]: 14.1 µM
K Bind [3]: > 50 µM
Structure (SMILES): CCCN(CCC)CC1CCc2cc(F)c(O)cc2C1 (stereo not drawn)

K Bind [1]: 0.033 µM
K Bind [3]: 0.27 µM
Structure (SMILES): CCCN(CCc1ccc(O)cc1)C1CCc2cc(O)c(O)c(Cl)c2C1 (stereo not drawn)

Structure (SMILES): NC1CCc2c(cc(O)c(O)c2F)C1 (stereo not drawn)
K Bind [1]: 0.52 µM
ED50 [4]: 1600 nM
K Bind [3]: 0.074 µM

K Bind [1]: 0.41 µM
K Bind [3]: 0.145 µM
Structure (SMILES): Oc1ccc(CCNC2CCc3cc(O)c(O)c(Cl)c3C2)cc1 (stereo not drawn)

Structure (SMILES): CCCN(CCC)C1CCc2c(ccc(O)c2Cl)C1 (stereo not drawn)
K Bind [1]: 0.85 µM
K Bind [3]: 2.25 µM

Structure (SMILES): CCCN(CCC)C1CCc2cc(Cl)c(O)cc2C1 (stereo not drawn)
K Bind [1]: 1.63 µM
ED50 [2]: inactive
K Bind [3]: 4.71 µM

Structure (SMILES): NC1CCc2c(ccc(O)c2Cl)C1 (stereo not drawn)
K Bind [1]: 11.6 µM
K Bind [3]: > 10 µM

Structure (SMILES): CN(C)C1CCc2cc(O)c(Cl)cc2C1 (stereo not drawn)
K Bind [1]: 0.09 µM
ED50 [2]: inactive
K Bind [3]: 2.3 µM

Structure (SMILES): CCCN(CCC)C1CCc2cc(F)c(O)cc2C1 (stereo not drawn)
K Bind [1]: 0.43 µM
K Bind [3]: 1.74 µM

Structure (SMILES): CCCN(CCC)C1CCc2cc(O)c(Cl)cc2C1 (stereo not drawn)
K Bind [1]: 0.9 µM
ED50 [2]: inactive
K Bind [3]: 8.23 µM

Structure (SMILES): CN(C)C1CCc2c(ccc(O)c2Cl)C1 (stereo not drawn)
K Bind [1]: 3.5 µM
K Bind [3]: 5.95 µM

Structure (SMILES): NCCc1ccc(O)c(O)c1
ED50 [4]: 3500 nM

Structure (SMILES): CCCN(CCC)C1CCc2cc(Cl)c(O)c(Cl)c2C1 (stereo not drawn)
K Bind [1]: 10.4 µM
ED50 [2]: inactive
K Bind [3]: > 10 µM

Structure (SMILES): NC1CCc2cc(Cl)c(O)cc2C1 (stereo not drawn)
K Bind [1]: 1.05 µM
ED50 (Oryctolagus cuniculus [5]): inactive
ED50 [2]: inactive
K Bind [3]: 1.44 µM

Structure (SMILES): NC1CCc2cc(F)c(O)cc2C1 (stereo not drawn)
K Bind [1]: 0.66 µM
K Bind [3]: 0.37 µM

Structure (SMILES): CN(C)C1CCc2cc(Cl)c(O)cc2C1 (stereo not drawn)
K Bind [1]: 1.55 µM
ED50 [2]: inactive
K Bind [3]: 2.63 µM

Structure (SMILES): NC1CCc2cc(O)c(O)cc2C1 (stereo not drawn)
K Bind [1]: 0.21 µM
ED50 [4]: 2700 nM
K Bind [3]: 0.07 µM

Structure (SMILES): NC1CCc2cc(O)c(Cl)cc2C1 (stereo not drawn)
K Bind [1]: 4.47 µM
ED50 [2]: inactive
K Bind [3]: 1.97 µM

Structure (SMILES): NC1CCc2cc(Cl)c(O)c(Cl)c2C1 (stereo not drawn)
inhibition [6]: 30%
K Bind [3]: 2.97 µM

Structure (SMILES): NC1CCc2cc(O)c(O)c(F)c2C1 (stereo not drawn)
K Bind [1]: 1.27 µM
ED50 [4]: 2200 nM
K Bind [3]: 0.062 µM

Structure (SMILES): NC1CCc2cc(O)c(O)c(Cl)c2C1 (stereo not drawn)
K Bind [1]: 3.16 µM
ED50 [4]: 1400 nM
K Bind [3]: 0.043 µM
EC50 (Oryctolagus cuniculus [7]): 536000 nM

Structure (SMILES): CN(C)C1CCc2cc(F)c(O)cc2C1 (stereo not drawn)
K Bind [1]: 0.47 µM
K Bind [3]: 0.76 µM

Structure (SMILES): CN(C)C1CCc2cc(Cl)c(O)c(Cl)c2C1 (stereo not drawn)
inhibition [6]: 29%
K Bind [3]: > 20 µM
